In ChEMBL document CHEMBL2203058, “Isolation of steroidal glycosides from the Caribbean sponge Pandaros acanthifolium” (J Nat Prod, 2012):
The source made the active and inactive calls. No cut-off for these calls is given here.

Columns and labels:
[1] = tested on: U-373MG ATCC; assay: (§1) Antioxidant activity in human U373 cells assessed as increase of antioxidant response element-mediated phase 2 protein expression at 25 ug/ml after 24 hrs by luciferase reporter gene assay relative to control; type: functional
Procedure, shortened: (§2)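 U373 astrocytoma cells stably carrying firefly luciferase under ARE control, grown in DMEM with 10% FCS and antibiotics. 5 × 10^4 cells/well seeded in quadruplicate, exposed 24 h to 25, 10, 5 or 2.5 μg/mL glycoside, then luciferase read. Controls: mock-treated and DMSO 0.25% v/v. Activity expressed as fold change versus 25 μM tert-butylhydroquinone; >2-fold over TBHQ scored a hit.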

[2] = tested on: U-373MG ATCC; assay: Cytoprotective activity in H2O2-stimulated human U373 cells assessed as increase of SOD activity at 2.5 to 25 ug/ml treated 24 hrs before H2O2 stimulation measured after 24 hrs; type: functional, cell-based
Procedure, shortened: (§3)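 U373 cells at 2 × 10^4/well in quadruplicate, pretreated 24 h with 25, 10, 5 or 2.5 μg/mL glycoside. Media replaced with fresh media containing glycoside plus 300 μM H2O2 for 24 h more. Cells PBS-washed, lysed by three freeze–thaw cycles, centrifuged; SOD (WST-1/xanthine oxidase inhibition, […], against SOD standard curve) or GPx measured by colorimetric kits.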

[3] = as §1; type: functional, U-373MG ATCC; procedure, shortened: as §2
[4] = tested on: U-373MG ATCC; assay: Cytoprotective activity in H2O2-stimulated human U373 cells assessed as increase of glutathione peroxidase activity at 2.5 to 25 ug/ml treated 24 hrs before H2O2 stimulation measured after 24 hrs; type: functional, cell-based; procedure, shortened: as §3
[5] = Cytotoxicity against human U373 cells; type: cell-based; settings: u-373mg atcc
Procedure, shortened: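 Viability measured by MTT tetrazolium reduction in parallel reporter U373 cultures under the reporter assay conditions: 24 h with 25, 10, 5 or 2.5 μg/mL glycoside, quadruplicate wells.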

[6] = tested on: U-373MG ATCC; assay: Antioxidant activity in human U373 cells assessed as increase of antioxidant response element-mediated phase 2 protein expression after 24 hrs by luciferase reporter gene assay; type: functional, cell-based; procedure, shortened: as §2
[7] = tested on: xenobiotic response element (XRE)-mediated transcriptional activity; assay: Toxicity in human U373 cells assessed as effect on xenobiotic response element-mediated activity at 2.5 to 25 ug/ml after 24 hrs by luciferase reporter gene assay; type: cell-based, U-373MG ATCC; settings: read-out: FC
Procedure, shortened: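 XRE counterscreen: U373 astrocytoma cells stably carrying a luciferase cassette driven by the xenobiotic response element, grown in DMEM with 10% FCS and antibiotics. 5 × 10^4 cells/well in quadruplicate, 24 h with 25, 10, 5 or 2.5 μg/mL glycoside, then luciferase activity measured. Mock and DMSO (0.25% v/v) controls.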

[8] = tested on: U-373MG ATCC; assay: Cytoprotective activity in H2O2-stimulated human U373 cells assessed as increase of glutathione peroxidase activity treated 24 hrs before H2O2 stimulation measured after 24 hrs; type: functional, cell-based; procedure, shortened: as §3
[9] = tested on: U-373MG ATCC; assay: Cytoprotective activity in H2O2-stimulated human U373 cells assessed as increase of SOD activity treated 24 hrs before H2O2 stimulation measured after 24 hrs; type: functional, cell-based; procedure, shortened: as §3
[10] = Antioxidant activity in human U373 cells assessed as increase of antioxidant response element-mediated phase 2 protein expression after 24 hrs by luciferase reporter gene assay relative to TBHQ; type: functional, U-373MG ATCC; procedure, shortened: as §2
[11] = tested on: U-373MG ATCC; assay: Cytoprotective activity in human U373 cells assessed as effect of H2O2-stimulated lipid peroxidation assay at 2.5 to 25 ug/ml treated 24 hrs before H2O2 stimulation measured after 24 hrs by TBARS assay; type: functional, cell-based
Procedure, shortened: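 U373 cells at 2 × 10^4/well in quadruplicate, 24 h pretreatment with 25, 10, 5 or 2.5 μg/mL glycoside, then 24 h in fresh media with glycoside and 300 μM H2O2. PBS-washed cells lysed by freeze–thaw; uncentrifuged lysate assayed for TBARS (MDA–TBA adduct, A532), calibrated with MDA 0–100 nmol/mL, reported as MDA equivalents. Mock and 0.25% DMSO controls.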

| SMILES | Activity [1] | Activity [2] | fold change (FC) [3] | Activity [4] | Activity [5] | Activity [6] | fold induction at 24 h [7] | Activity [8] | Activity [9] | fold change (FC) [10] | Activity [11] |
| --- | --- | --- | --- | --- | --- | --- | --- | --- | --- | --- | --- |
| CC(C)(C)c1cc(O)ccc1O | Active |  |  |  |  |  |  |  |  |  |  |
| CC[C@H](C(C)C)[C@@H](O)C[C@@H](C)[C@H]1[C@@H](OC(C)=O)[C@@H](O[C@@H]2O[C@@H](C)[C@H](O)[C@@H](O)[C@H]2O)[C@H]2[C@@H]3CC=C4C[C@@H](O[C@H]5O[C@@H](CO)[C@H](O)[C@@H](O)[C@@H]5O[C@@H]5O[C@@H](C)[C@H](O)[C@@H](O)[C@H]5O)CC[C@]4(C)[C@H]3CC[C@@]21C [ACANTHIFOLIOSIDE J] |  | Active | 1.52 | Active |  |  |  |  |  |  |  |
| CC(=O)O[C@H]1[C@@H](O[C@@H]2O[C@@H](C)[C@H](O)[C@@H](O)[C@H]2O)[C@H]2[C@@H]3CC[C@H]4C[C@@H](O[C@H]5O[C@@H](CO)[C@H](O)[C@@H](O)[C@@H]5O[C@@H]5O[C@@H](C)[C@H](O)[C@@H](O)[C@H]5O)CC[C@]4(C)[C@H]3CC[C@]2(C)[C@H]1[C@H](C)CCCC(C)C [ACANTHIFOLIOSIDE G] |  |  | 2.27 |  | Non-toxic | Dose-dependent effect | > 2 | Dose-dependent effect | Dose-dependent effect | 2 | inactive |
